Screening data (PubChem)
EBV gp42 block – inhibitors of Epstein-Barr virus glycoprotein 42 | actives 0.42% (n = 220,000) | inhibition, % (tested at 21.74 µM) | AID 1085 | Fluorescence polarization binding assay, mP read-out; in the data active = inhibition above about 50%
Target sequence (Q1HVG2 whole entry, looked up): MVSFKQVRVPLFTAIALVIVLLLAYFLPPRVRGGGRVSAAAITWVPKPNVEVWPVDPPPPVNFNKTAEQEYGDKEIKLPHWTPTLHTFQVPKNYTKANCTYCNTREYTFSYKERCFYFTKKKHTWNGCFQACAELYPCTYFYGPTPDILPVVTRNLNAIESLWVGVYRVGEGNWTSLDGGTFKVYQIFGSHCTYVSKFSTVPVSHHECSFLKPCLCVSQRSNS
Tb MetRS inh – blocks T. brucei methionyl-tRNA synthetase activity. purified T. brucei MetRS, ATP depletion, Kinase-Glo luminescence. inhibition, % at 11.9 µM. actives 0.4% (n = 360,000);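 active = inhibition above a per-plate cutoff of the control wells' mean inhibition plus 3 SD, cut at about 5.5% in these data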
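Material: parasite MetRS enzyme / Replication: singlicate, one well per compound / Signal: luminescence of leftover ATP / Schedule: 2 h aminoacylation at 25 °C after 15 min preincubation / Medium: HEPES-MgCl2-KCl buffer plus DTT, spermine, BSA, pyrophosphatase / Doses: 11.9 µM single point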
WT yeast gro inh – growth inhibition of WT yeast, mitochondrial fusion screen; mitochondrial fusion phenotypic screen, WT strain; inhibition, % at 10 µM; actives 2.1% (n = 190,000); in the data active = inhibition above about 58%; tested in S. cerevisiae
MPTP block – inhibitors of mitochondrial permeability transition pore; isolated mouse mitochondria, Ca2+ swelling absorbance, 30 min; inhibition, % at 10 µM; actives 1.4% (n = 360,000); AID 602449;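 active = inhibition of 50% or more, scaled per plate between neutral and stimulator controls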
CHOP inh – inhibitors of CHOP induction in ER stress response. inhibition, % at 10 µM. CHO-K1 CHOP-promoter luciferase, tunicamycin-induced, 15-18 h. actives 3.8% (n = 220,000);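 active = compounds that reduced the stress-induced luciferase reporter signal by more than about 70% of percent inhibition, limit read from the data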
GRIN3A LBD mod – modulates the human NR3A ligand-binding domain; Tm shift relative to glycine control, % at 25 µM; AID 1259313; actives 2.5% (n = 340,000); NR3A LBD differential scanning fluorimetry, Tm shift; 0% = protein alone, 100% = glycine-bound protein;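 active = melting temperature shift of at least 10% of the positive control shift, at one fixed dose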
Numbers stand for hits; i = inactive; nt = no result shown. Sampled rows, rich in hits. Any-hit rate of the full collection: about 6.4%.

SMILES	EBV gp42 block	Tb MetRS inh	WT yeast gro inh	MPTP block	CHOP inh	GRIN3A LBD mod
CCOc1ccccc1NC(=O)NCCc1c[nH]c2ccccc12	nt	i	nt	i	nt	i
COc1c([N+](=O)[O-])c(=O)oc2ccccc12	i	i	i	i	i	12.6
NC(=O)Cn1c(=O)n(CC(=O)N2CCCCC2)c(=O)c2sccc21	nt	i	nt	i	nt	i
COc1ccc(NC(=O)Nc2ccc3oc(C)nc3c2)cc1	i	i	i	i	i	25
COc1cccc(/C=N/NC(=O)c2cc3c(OC)cccc3[nH]2)c1OC	i	i	i	i	i	i
O=C(CN1CCCCC1)Nc1ccc(S(=O)(=O)N2CCOCC2)cc1	i	i	i	i	i	i
COc1ccc(NC(=S)N(Cc2ccc(C(=O)O)cc2)Cc2ccc(OC)c(OC)c2)cc1	i	i	i	i	i	i
Cc1ccc(C(=O)N[C@@H](C)CN2C3=NC[C@H](C(C)C)N3C[C@H]2Cc2ccc(O)cc2)cc1Br	i	i	i	i	i	i
CCCCC(=O)N/N=C/c1cc([N+](=O)[O-])ccc1N1CCOCC1	i	i	i	i	i	i
O=C1C(Oc2ccccc2)C(c2ccc3c(c2)OCO3)N1CCc1ccc(F)cc1 (stereo not given)	i	i	i	i	i	13.0
Cc1cc(N2CCOCC2)n2nc(-c3cccc(F)c3)cc2n1	i	i	i	i	i	i
O=[N+]([O-])c1cccc(N/N=C/c2ccc(N3CCOCC3)cc2)c1	nt	i	nt	i	nt	22
Cc1ccc(C)c2[nH]c(=O)c(C(c3nnnn3C(C)(C)C)N3CC=C(c4ccc(F)cc4)CC3)cc12 (stereo not given)	i	i	i	i	i	i
CC(C)=C(C#N)c1nc2ccccc2s1	i	i	i	i	i	i
COc1ccc(C(=O)/C(=C\c2ccco2)N2C=CC=CC2=C(C#N)C#N)cc1	i	i	i	i	107	i
COc1cc(-c2nc3ccccc3s2)ccc1O	i	i	nt	i	i	i
CC1Sc2ccc(C(=O)O)cc2NC1=O (stereo not given)	i	i	i	i	i	i
Cc1ccc(N2C(=N)/C(=C3/Nc4ccccc4S3)C(c3ccccc3)C2=O)cc1 (stereo not given)	i	i	83	i	i	i
Cc1ccc(NC(=O)CSc2ncn(-c3ccccc3)n2)cc1C	i	i	i	i	i	22
Brc1ccc(Nc2nc3ccccc3n3nnnc23)cc1	i	nt	i	nt	i	nt
CCn1nc(NC(=O)c2cccnc2)c2cc3cccc(C)c3nc21	i	i	i	i	i	i
O=C(Cc1cccc2ccccc12)Nc1ccc(-c2cc3ccccc3oc2=O)cc1	i	i	i	i	81	i
Cc1ccc(-c2noc(CCCC(=O)Nc3cccnc3)n2)cc1	i	i	i	i	78	i
O=C1NN=C(c2ccc(Cl)cc2)CC1c1c[nH]c2ccccc12 (stereo not given)	i	i	66	i	i	i
Cc1ccc(NC(=S)NNC(=S)Nc2ccc(C)cc2)cc1	nt	i	nt	i	nt	30
SMILES	EBV gp42 block	Tb MetRS inh	WT yeast gro inh	MPTP block	CHOP inh	GRIN3A LBD mod
CCOc1ccc(CCN2C(=S)N([C@@H](Cc3ccc(O)cc3)CN3CCCC3CN3C(=S)NC[C@@H]3Cc3ccc(O)cc3)C[C@@H]2CC(C)C)cc1 (stereo not given in full)	nt	i	nt	i	nt	13
COC(=O)c1cn(NC(=O)Cc2ccccc2OC)c(=O)c2ccccc12	i	i	i	i	i	i
CC(C)c1ccc(NC(=O)CCC(=O)NCc2ccco2)cc1	nt	i	nt	i	nt	i
N#CC1=C(N)OC2=C(CCc3ccccc32)C1c1ccccc1Cl (stereo not given)	i	i	i	i	87	i
CC(C)(C)N1NC2(CCCCC2)NC1=S	i	i	i	i	i	i
N#CC(c1ccc(Cl)cc1)c1ncc(C(F)(F)F)cc1Cl (stereo not given)	i	i	i	i	i	14
Cc1ccc(NC(=O)c2ccc(NCc3ccco3)c([N+](=O)[O-])c2)cc1Cl	i	i	i	i	i	15.0
CCNc1c([N+](=O)[O-])c(=O)oc2ccccc12	i	i	i	i	i	i
CCOc1ccc(OCC)c(NS(=O)(=O)c2cccc3nsnc23)c1	i	i	i	i	83.2	i
O=C(O)/C=C/C(=O)Nc1ccc(OCc2ccccc2)cc1	i	i	nt	i	i	i
Cn1cnc(S(=O)(=O)Nc2ccc(Cl)c(C(F)(F)F)c2)c1	nt	i	nt	i	nt	14
O=Nc1c2cc(-c3ccccc3)[nH]nc-2c2ccccc12	i	i	i	i	92	i
C/C(=N/OCO/N=C(\C)c1ccccc1)c1ccccc1	i	i	i	i	i	11
CC(c1ccco1)N(C(=O)c1ccc(F)cc1)c1ccccn1 (stereo not given)	i	i	i	i	i	i
C[C@@H]1CN([C@H](C)CO)C(=O)c2cc(NC(=O)Nc3ccc(C(F)(F)F)cc3)ccc2O[C@H]1CN(C)S(=O)(=O)c1ccc(Cl)cc1	nt	i	nt	i	nt	19
Cc1ccc(C)c(N2CCN(C(=S)Nc3ccc4nc(N5CCN(C)CC5)cc(C)c4c3)CC2)c1	i	i	71.8	i	77.1	i
CCc1nc(N2CCN(C(=O)CCl)CC2)c2c3c(sc2n1)CC(C)CC3 (stereo not given)	nt	i	nt	i	nt	i
CCCCNC(=O)NNC(=O)COc1cccc(C)c1C	i	i	i	i	i	i
COCc1cccc(NC(=O)Cc2cccc3ccccc23)c1	i	i	i	i	i	i
CCOC(=O)c1ccc(NC(=O)Cn2c(=O)oc3ccccc32)cc1	nt	i	nt	i	nt	i
CC1CCC(NC(=O)c2cccc(S(=O)(=O)N3CCOCC3)c2)CC1 (stereo not given)	nt	i	nt	i	nt	nt
Cc1cccnc1NC(=O)c1cc2ccccc2oc1=O	i	i	i	i	90.3	i
COc1cc(C(=O)Nc2nc(-c3ccc(Cl)cc3)c(C)s2)ccc1OCC(=O)Nc1ccc(F)cc1	i	i	i	i	76.9	17.7
N/C(=N\OC(=O)c1ccccc1Cl)c1ccccc1	i	i	i	i	i	i
COCc1ccc(C(=O)N2CCCC(N(C)CCc3ccc(OC)c(OC)c3)C2)s1 (stereo not given)	nt	i	nt	i	nt	14
O=C(NN1CCN(Cc2ccccc2Cl)CC1)c1ccc(Br)cc1	i	i	i	i	i	i
O=c1c2c3c(sc2nc(NCCO)n1CCc1ccccc1)CCCCC3	i	i	70.3	i	i	i
O=C(Nc1cc(Cl)cc(Cl)c1)c1ccc(Cn2c(=O)[nH]c3ccsc3c2=O)cc1	i	i	i	i	94	i
CCOc1ccc(-n2nnc3c(=O)n(CC(=O)N4CCCc5ccccc54)cnc32)cc1	i	i	i	i	i	15
CCOC(=O)C1=C(C)NC(=O)NC1c1ccc(OC)c(Cl)c1 (stereo not given)	i	i	i	i	i	i
